# Data as given in ChEMBL document CHEMBL1138494, “Human glucagon receptor antagonists with thiazole cores. A novel series with superior pharmacokinetic properties” (J Med Chem, 2009).
# Target: T1, Gastric inhibitory polypeptide receptor (Homo sapiens, UniProt P48546)
# T1 sequence (P48546 whole entry): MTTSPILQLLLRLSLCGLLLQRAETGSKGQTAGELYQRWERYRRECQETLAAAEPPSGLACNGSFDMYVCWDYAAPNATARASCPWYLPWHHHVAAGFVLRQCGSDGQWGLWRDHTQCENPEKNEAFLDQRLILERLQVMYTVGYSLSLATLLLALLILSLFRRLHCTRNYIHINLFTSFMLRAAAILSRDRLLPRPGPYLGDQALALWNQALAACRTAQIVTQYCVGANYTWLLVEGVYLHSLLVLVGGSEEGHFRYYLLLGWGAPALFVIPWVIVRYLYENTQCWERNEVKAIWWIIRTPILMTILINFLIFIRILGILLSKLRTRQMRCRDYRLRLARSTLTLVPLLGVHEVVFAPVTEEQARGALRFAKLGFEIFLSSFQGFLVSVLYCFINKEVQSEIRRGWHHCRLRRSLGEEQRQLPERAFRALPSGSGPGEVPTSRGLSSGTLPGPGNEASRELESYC
# Experiment: Displacement of [125I]porcine GIP from human recombinant GIPR receptor expressed in BHK cells by scintillation proximity assay
# Format: cell-based
# Details: not given
row,IC50 [µM],Structure (SMILES)
1,0.732,O=C(O)CCNC(=O)c1ccc(N(Cc2ccc3c(c2)Cc2ccccc2-3)c2nc(-c3ccc(OC(F)(F)F)cc3)cs2)cc1
2,> 1,O=C(NC[C@@H](O)C(=O)O)c1ccc(CN(c2ccc3c(c2)CCC3)c2nc(-c3ccc(C(F)(F)F)cc3)cs2)cc1
3,0.777,O=C(O)CCNC(=O)c1ccc(CN(c2ccc(SC(F)(F)F)cc2)c2nc(-c3ccc(C(F)(F)F)cc3)cs2)cc1
4,0.555,O=C(O)CCNC(=O)c1ccc(N(Cc2ccc3c(c2)Cc2ccccc2-3)c2nc(-c3ccc(Cl)cc3)cs2)cc1

# Target: T2, Glucagon receptor (Homo sapiens, UniProt P47871)
# Experiment: Binding affinity to human recombinant glucagon receptor expressed in BHK cells by membrane filter assay
# Format: cell-based
# Details: not given
# T2 sequence (P47871 whole entry): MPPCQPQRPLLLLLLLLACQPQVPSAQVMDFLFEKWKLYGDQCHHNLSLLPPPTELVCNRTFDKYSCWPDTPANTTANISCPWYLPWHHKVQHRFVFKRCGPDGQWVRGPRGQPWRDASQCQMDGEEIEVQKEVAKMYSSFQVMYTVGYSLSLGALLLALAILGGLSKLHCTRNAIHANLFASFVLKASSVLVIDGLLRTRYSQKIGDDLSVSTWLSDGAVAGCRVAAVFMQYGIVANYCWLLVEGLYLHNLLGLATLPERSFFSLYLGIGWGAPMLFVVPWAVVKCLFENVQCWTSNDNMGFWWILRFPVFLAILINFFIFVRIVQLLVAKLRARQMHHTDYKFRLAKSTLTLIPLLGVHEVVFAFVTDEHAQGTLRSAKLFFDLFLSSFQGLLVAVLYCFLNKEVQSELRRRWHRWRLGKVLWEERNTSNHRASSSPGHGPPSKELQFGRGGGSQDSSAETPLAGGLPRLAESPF
row,IC50 [µM],Structure (SMILES)
1,0.034,O=C(O)CCNC(=O)c1ccc(N(Cc2ccc3c(c2)Cc2ccccc2-3)c2nc(-c3ccc(Cl)cc3)cs2)cc1

# System: not listed separately
# Experiment: Tmax in fasted Sprague-Dawley rat at 1.6mg/kg, iv and 3 mg/kg, po
# Format: ADME, organism-based
# Set-up: dose 3 mg/kg, route oral
# Details: in vivo
# Outline: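 Plasma concentration–time profiles were recorded after separate intravenous and peroral dosing at the per-compound doses listed. T_max is reported in min alongside C_max (ng/mL), intravenous half-life and clearance ((mL/min)/kg).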
row,Tmax [h],Structure (SMILES)
1,1.5,O=C(O)CCNC(=O)c1ccc(N(Cc2ccc3c(c2)Cc2ccccc2-3)c2nc(-c3ccc(OC(F)(F)F)cc3)cs2)cc1

# System: not listed separately
# Experiment: Clearance in fasted Sprague-Dawley rat at 1.66 mg/kg, iv and 3 mg/kg, po
# Format: ADME, organism-based
# Details: in vivo
# Outline: (§1)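 Rats were dosed intravenously and perorally in separate arms, and plasma concentration-time profiles were obtained. Half-life was taken from the iv arm. Clearance, oral bioavailability, Cmax and Tmax were derived from the profiles.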
row,clearance [L/h/kg],Structure (SMILES)
1,1.86,O=C(O)CCNC(=O)c1ccc(N(Cc2ccc3c(c2)Cc2ccccc2-3)c2nc(-c3ccc(OC(F)(F)F)cc3)cs2)cc1

# System: not listed separately
# Experiment: Oral bioavailability in fasted Sprague-Dawley rat at 3 mg/kg by HTLC-MS/MS analysis
# Format: ADME, organism-based
# Details: in vivo
# Outline: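 Separate intravenous and peroral dosing arms per compound, with plasma concentration followed against time. Oral bioavailability (F_po) is reported per compound together with the intravenous half-life and clearance. The dose used for each arm is listed per compound.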
row,bioavailability [%],Structure (SMILES)
1,13,O=C(O)CCNC(=O)c1ccc(N(Cc2ccc3c(c2)Cc2ccccc2-3)c2nc(-c3ccc(OC(F)(F)F)cc3)cs2)cc1

# System: not listed separately
# Experiment: Half life in fasted Sprague-Dawley rat plasma at 1.66 mg/kg, iv by HTLC-MS/MS analysis
# Format: ADME, organism-based
# Set-up: dose 1.66 mg/kg, route intravenous
# Details: not given
# Outline: as §1
row,half-life [h],Structure (SMILES)
1,0.767,O=C(O)CCNC(=O)c1ccc(N(Cc2ccc3c(c2)Cc2ccccc2-3)c2nc(-c3ccc(OC(F)(F)F)cc3)cs2)cc1

# Target: T1, Gastric inhibitory polypeptide receptor
# Experiment: Binding affinity to human recombinant GIPR expressed in BHK cells by membrane filter assay
# Format: cell-based
# Details: not given
row,IC50 [µM],Structure (SMILES)
1,0.32,O=C(O)CCNC(=O)c1ccc(N(Cc2ccc3c(c2)Cc2ccccc2-3)c2nc(-c3ccc(Cl)cc3)cs2)cc1

# Species on record: Homo sapiens
# Experiment: Selectivity ratio of IC50 for human recombinant glucagon receptor to IC50 for human recombinant GIPR
# Details: not given
# Outline: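 Competition binding of compounds to recombinant human glucagon and GIP receptors on BHK cell membranes, run in parallel as a scintillation proximity assay and, for selected compounds, as a membrane filtration assay.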
row,fold change (FC),Structure (SMILES)
1,5,O=C(O)CCNC(=O)c1ccc(N(Cc2ccc3c(c2)Cc2ccccc2-3)c2nc(-c3ccc(OC(F)(F)F)cc3)cs2)cc1
2,5,O=C(NC[C@@H](O)C(=O)O)c1ccc(CN(c2ccc3c(c2)CCC3)c2nc(-c3ccc(C(F)(F)F)cc3)cs2)cc1
3,5,O=C(O)CCNC(=O)c1ccc(CN(c2ccc(SC(F)(F)F)cc2)c2nc(-c3ccc(C(F)(F)F)cc3)cs2)cc1
4,5,O=C(O)CCNC(=O)c1ccc(N(Cc2ccc3c(c2)Cc2ccccc2-3)c2nc(-c3ccc(Cl)cc3)cs2)cc1

# Species on record: Homo sapiens
# Experiment: Selectivity for human recombinant glucagon receptor over human GLP1R
# Details: not given
row,fold change (FC),Structure (SMILES)
1,> 50,O=C(O)CCNC(=O)c1ccc(N(Cc2ccc3c(c2)Cc2ccccc2-3)c2nc(-c3ccc(OC(F)(F)F)cc3)cs2)cc1
2,> 50,O=C(NC[C@@H](O)C(=O)O)c1ccc(CN(c2ccc3c(c2)CCC3)c2nc(-c3ccc(C(F)(F)F)cc3)cs2)cc1
3,> 50,O=C(O)CCNC(=O)c1ccc(CN(c2ccc(SC(F)(F)F)cc2)c2nc(-c3ccc(C(F)(F)F)cc3)cs2)cc1
4,> 50,O=C(O)CCNC(=O)c1ccc(N(Cc2ccc3c(c2)Cc2ccccc2-3)c2nc(-c3ccc(Cl)cc3)cs2)cc1

# Target: T2, Glucagon receptor
# Experiment: Displacement of [125I]porcine glucagon from human recombinant glucagon receptor expressed in BHK cells by scintillation proximity assay
# Format: cell-based
# Details: not given
row,IC50 [µM],Structure (SMILES)
1,0.081,O=C(O)CCNC(=O)c1ccc(N(Cc2ccc3c(c2)Cc2ccccc2-3)c2nc(-c3ccc(OC(F)(F)F)cc3)cs2)cc1
2,0.261,O=C(NC[C@@H](O)C(=O)O)c1ccc(CN(c2ccc3c(c2)CCC3)c2nc(-c3ccc(C(F)(F)F)cc3)cs2)cc1
3,0.034,O=C(O)CCNC(=O)c1ccc(CN(c2ccc(SC(F)(F)F)cc2)c2nc(-c3ccc(C(F)(F)F)cc3)cs2)cc1
4,0.093,O=C(O)CCNC(=O)c1ccc(N(Cc2ccc3c(c2)Cc2ccccc2-3)c2nc(-c3ccc(Cl)cc3)cs2)cc1

# System: not listed separately
# Experiment: Cmax in fasted Sprague-Dawley rat at 1.66mg/kg, iv and 3 mg/kg, po
# Format: ADME, organism-based
# Set-up: dose 3 mg/kg, route oral
# Details: in vivo
# Outline: as §1
row,Cmax [µg/mL],Structure (SMILES)
1,0.082,O=C(O)CCNC(=O)c1ccc(N(Cc2ccc3c(c2)Cc2ccccc2-3)c2nc(-c3ccc(OC(F)(F)F)cc3)cs2)cc1
